The source made the active and inactive calls. The rule behind the calls is not given here.
Key:
PANC-1 [1] = experiment: Induction of apoptosis in human PANC1 cells assessed as activation of caspase-3/7 at 0.8 to 1.6 uM; assay type: functional, cell-based
In short: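 Caspase-3/7 activity in treated Panc-1 cells was read with a homogeneous fluorogenic caspase-3/7 kit per the manufacturer.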

PANC-1 [2] = experiment: Downregulation of KRAS mRNA expression in human PANC1 cells at 1.6 uM after 6 to 24 hrs by qRT-PCR method relative to control; assay type: functional
In short: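 Panc-1 cells were seeded at 18 × 10^3/well and treated the next day. Total RNA was extracted 6 and 24 h later. cDNA was made with oligo-dT plus random hexamers and M-MLV reverse transcriptase (1 h, 37 °C). Multiplex probe qPCR measured KRAS against HPRT and β2-microglobulin (50 cycles: 10 s 95 °C, 60 s 58 °C).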

[3] = Binding affinity to human KRAS utr-4 G-quadruplex RNA by fluorescence titration method
Homo sapiens [4] = organism: Homo sapiens; experiment: Stabilization of human KRAS 5'-UTR G-quadruplex RNA transfected in human PANC1 cells assessed as inhibition of translation at 0.3 to 1.6 uM preincubated for 6 hrs followed by transfection measured after 48 hrs by dual-glo luciferase reporter gene assay; assay type: cell-based
In short: (§1)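 Panc-1 cells (20 × 10^3) were treated the next day for 6 h. They were then transfected with jet-PEI using 10 ng Renilla reporter under the KRAS promoter including the 5′-UTR, plus 200 ng Firefly plasmid under a G4-mutated HRAS promoter. Dual-Glo luminescence was read 48 h later. Renilla/Firefly is given as T/C × 100 against untreated cells.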

PANC-1 [5] = experiment: Induction of apoptosis in human PANC1 cells at 1.6 uM after 72 hrs by annexin V/propidium iodide staining-based flow cytometric method (reference value: 1.2%); assay type: functional
In short: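 Panc-1 cells were exposed to 1.6 μM compound for 72 h, stained with FITC-annexin V and propidium iodide, and apoptotic cells counted by flow cytometry.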

[6] = Binding affinity to WC RNA hairpin (unknown origin) by fluorescence titration method
[7] = Selectivity ratio of Kd for WC RNA hairpin (unknown origin) to Kd for human KRAS utr-1 G-quadruplex RNA
Homo sapiens [8] = organism: Homo sapiens; experiment: Stabilization of human KRAS utr-1 G-quadruplex RNA assessed as change in melting temperature at 1 to 4 ligand to RNA ratio after 1 hr by UV-visible spectrophotometer
In short: (§2)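 UV-melting curves of the G4 RNA were recorded at 260 and 296 nm in a 0.5 cm cuvette, in 50 mM Tris-HCl pH 7.4, 100 mM KCl. Ligand was tested at ligand/G4 ratio r = 1, 2 and 4. ΔTM is the TM increase over RNA alone.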

Homo sapiens [9] = organism: Homo sapiens; experiment: Stabilization of human KRAS 5'-UTR G-quadruplex RNA in human PANC1 cells assessed as inhibition of translation by measuring levels of KRAS protein at 1.6 uM after 48 hrs by Western blot method relative to control; assay type: cell-based; design: scale not given: the % may be the effect or the level left
In short: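 Panc-1 lysates (15 μg protein) were run on 12% SDS-PAGE and transferred to nitrocellulose. Membranes were blocked with 5% BSA in PBS-0.05% Tween and probed overnight at 4 °C with rabbit polyclonal anti-KRAS (1:250) and mouse anti-actin. HRP-conjugated secondaries were applied for 1 h, with chemiluminescent detection.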

[10] = Selectivity ratio of Kd for WC RNA hairpin (unknown origin) to Kd for human KRAS utr-z G-quadruplex RNA
Homo sapiens [11] = organism: Homo sapiens; experiment: Stabilization of human KRAS utr-c G-quadruplex RNA assessed as change in melting temperature at 1 to 4 ligand to RNA ratio after 1 hr by UV-visible spectrophotometer; in short: as §2
Homo sapiens [12] = organism: Homo sapiens; experiment: Stabilization of human KRAS utr-z G-quadruplex RNA assessed as change in melting temperature at 1 to 4 ligand to RNA ratio after 1 hr by UV-visible spectrophotometer; in short: as §2
PANC-1 [13] = experiment: Inhibition of metabolic activity in human PANC1 cells after 72 hrs by resazurin assay; assay type: functional, cell-based; details: PANC-1, 72 h
In short: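 Panc-1 cells were seeded at 10 × 10^3/well, treated after 1 day, incubated 72 h, then assayed with resazurin for metabolic activity. IC50 was reported.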

[14] = Drug uptake in human PANC1 cells at 3 uM after 4 hrs by flow cytometric method; assay type: ADME, cell-based; details: panc-1, 4 h
In short: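 Panc-1 cells were seeded at 5 × 10^4/well and exposed the next day to 3 μM compound for 4 h. Cells were trypsinized, resuspended in PBS and analysed at once by flow cytometry (488 nm excitation, FL3 680 nm, log scale), at least 10^4 cells per sample, gated on FSC/SSC.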

[15] = Binding affinity to human KRAS utr-1 G-quadruplex RNA by fluorescence titration method
In short: (§3)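 KD was obtained from fluorescence titrations of ligand with G4 RNA in 50 mM Tris-HCl, pH 7.4, 100 mM KCl.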

[16] = Binding affinity to human KRAS utr-z G-quadruplex RNA by fluorescence titration method; in short: as §3
[17] = Selectivity ratio of Kd for WC RNA hairpin (unknown origin) to Kd for human KRAS utr-4 G-quadruplex RNA
[18] = Binding affinity to human KRAS promoter G-quadruplex DNA by fluorescence titration method
[19] = Drug uptake in cytoplasm of human PANC1 at 3 uM after 4 hrs by Syto-14 fluorescent dye-based confocal microscopic method; assay type: ADME
Homo sapiens [20] = organism: Homo sapiens; experiment: Stabilization of human KRAS utr-1 G-quadruplex RNA assessed as change in melting temperature at 4 ligand to RNA ratio after 1 hr in presence of 5 or 10 fold excess 21 mer RNA duplex by UV-visible spectrophotometer
In short: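 The utr-1 G4 RNA was UV-melted with ligand at ligand/G4 ratio r = 4, with a 5- or 10-fold excess of 21-mer RNA duplex added to test quadruplex-over-duplex competition.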

PANC-1 [21] = experiment: Inhibition of colony formation in human PANC1 cells at 0.25 to 0.5 uM after 18 days by methylene blue assay relative to control; assay type: functional
In short: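 Panc-1 cells were plated in 60 mm dishes with compound. After 18 days they were fixed and stained 10 min with 2.5% methylene blue in 50% ethanol. Colonies of more than 50 cells were counted.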

Cytomegalovirus = experiment: Stabilization of CMV promoter lacking KRAS 5'-UTR G-quadruplex RNA transfected in human PANC1 cells assessed as inhibition of translation at 0.15 to 0.6 uM preincubated for 6 hrs followed by transfection measured after 48 hrs by dual-glo luciferase reporter gene assay; assay type: cell-based
In short: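 Renilla reporter pRL-CMV lacks the KRAS 5′-UTR. Panc-1 cells were pretreated 6 h, then cotransfected (10 ng) with 200 ng Firefly plasmid under a G4-mutated HRAS promoter. Dual-Glo was read after 48 h, expressed as Renilla/Firefly T/C × 100 versus untreated cells.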

Homo sapiens [22] = organism: Homo sapiens; experiment: Stabilization of human KRAS 5'-UTR G-quadruplex RNA at 3'-end of CMV promoter transfected in human PANC1 cells assessed as inhibition of translation preincubated for 6 hrs followed by transfection measured after 48 hrs by dual-glo luciferase reporter gene assay; assay type: cell-based
In short: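 Renilla reporter pRL-CMV-UTR carries the 192-nt KRAS 5′-UTR inserted downstream of the CMV promoter. Panc-1 cells were pretreated 6 h (0–1.6 μM), then cotransfected (10 ng) with 200 ng Firefly plasmid under a G4-mutated HRAS promoter. Dual-Glo was read after 48 h, expressed as Renilla/Firefly T/C × 100.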

Homo sapiens [23] = organism: Homo sapiens; experiment: Stabilization of human KRAS 5'-UTR G-quadruplex RNA transfected in human PANC1 cells assessed as inhibition of translation at 0.07 to 0.33 uM preincubated for 6 hrs followed by transfection measured after 48 hrs by dual-glo luciferase reporter gene assay; assay type: cell-based; in short: as §1

Compound	Activity (PANC-1 [1])	Activity (PANC-1 [2])	Kd [3]	inhibition (Homo sapiens [4])	Activity (PANC-1 [5])	Kd [6]	Selectivity ratio [7]	ΔTm (Homo sapiens [8])	Activity (Homo sapiens [9])	Selectivity ratio [10]	ΔTm (Homo sapiens [11])	ΔTm (Homo sapiens [12])	IC50 (PANC-1 [13])	Drug uptake [14]	Kd [15]	Kd [16]	Selectivity ratio [17]	Kd [18]	Drug uptake [19]	further results
N=C(N)NCCNc1c2c(c(NCCNC(=N)N)c3sccc13)C(=O)c1ccccc1C2=O	inactive	inactive	–	–	–	–	–	–	–	–	–	–	–	–	–	–	–	–	–	–
NCCNc1c2c(c(NCCN)c3sccc13)C(=O)c1ccccc1C2=O	Active	inactive	83 nM	Dose-dependent effect	20.6%	482 nM	2 to 6	< 20 °C	< 10%	2 to 6	< 20 °C	< 20 °C	900 nM	Active	91 nM	294 nM	2 to 6	278 nM	–	–
N=C(N)NCCNc1c2c(c(NCCNC(=N)N)c3occc13)C(=O)c1ccccc1C2=O	inactive	inactive	–	–	–	–	–	–	–	–	–	–	–	–	–	–	–	–	Active	–
NCCNc1c2c(c(NCCN)c3occc13)C(=O)c1ccccc1C2=O	Active	50%	96 nM	Dose-dependent effect	32.5%	514 nM	2 to 6	< 32 °C	< 10%	2 to 6	< 32 °C	< 32 °C	260 nM	Active	75 nM	251 nM	2 to 6	626 nM	Active	Activity (Homo sapiens [20]): Active; inhibition (INH) (PANC-1 [21]): 80%; inhibition (Cytomegalovirus): inactive; inhibition (Homo sapiens [22]): Dose-dependent effect; inhibition (Homo sapiens [23]): Dose-dependent effect
